Experimental data reported in ChEMBL document CHEMBL3853270, “Influence of Birch Bark Triterpenes on Keratinocytes and Fibroblasts from Diabetic and Nondiabetic Donors” (2016).
Activity calls are given as the source filed them.

How the values were obtained:
Fibroblast [1] = experiment: Induction of shape change of actin cytoskeleton in human diabetic primary fibroblasts at 10 nM after 2 hrs by rhodamine phalloidin-staining based fluorescence microscopic analysis; format: functional
Fibroblast [2] = experiment: Induction of shape change of actin cytoskeleton in human non-diabetic primary fibroblasts at 10 nM after 2 hrs by rhodamine phalloidin-staining based fluorescence microscopic analysis; format: functional
Fibroblast [3] = experiment: Effect on actin cytoskeleton in human non-diabetic primary fibroblasts assessed as formation of thin elongated cellular body at 10 nM after 2 hrs in presence of p-38 MAPK inhibitor LN 950 by rhodamine phalloidin-staining based fluorescence microscopic analysis; format: functional
Method in brief: (§1)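 Subconfluent cells on glass coverslips, collagen type I coated for fibroblasts; keratinocytes starved 2 days before stimulation. Exposure 2 h, then rhodamine-phalloidin staining (1:25 in PBS) and fluorescence microscopy. Controls were DMSO as solvent and PDGF (fibroblasts) or CNF1 (keratinocytes). Where used, p38-MAPK inhibitor LN 950 (100 nM) was added 30 min beforehand.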

Fibroblast [4] = experiment: Effect on actin cytoskeleton in human non-diabetic primary fibroblasts assessed as formation of thin elongated cellular body at 10 nM after 2 hrs by rhodamine phalloidin-staining based fluorescence microscopic analysis; format: functional; method in brief: as §1
[5] = biological target: Ras-related C3 botulinum toxin substrate 1 (Homo sapiens) (UniProt P63000); experiment: Activation of Rac1 in human diabetic primary keratinocytes at 10 nM after 20 mins by immunoblot method
Method in brief: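 Primary keratinocytes from a diabetic adult donor (NHK-d), exposed 20 min. Lysed in glycerol/Tris pH 7.4/NaCl/NP-40/MgCl2/PMSF buffer and cleared at 4 °C. Supernatant incubated 1 h at 4 °C with glutathione-sepharose beads carrying GST-PAK to pull down active GTP-bound Rac1. Blotted on a 13% gel, probed with anti-Rac1 (1:2.000) and detected by ECL; total Rac1 also measured. CNF1 (2 nM) positive control, n = 3.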

[6] = biological target: Transforming protein RhoA (Homo sapiens) (UniProt P61586); experiment: Activation of RhoA in human diabetic primary keratinocytes at 10 nM after 3 hrs by immunoblot method
Method in brief: (§2)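 Keratinocytes from a diabetic adult donor; incubation 3 h for RhoA, 20 min for Cdc42 and Rac1. Lysates made in glycerol/Tris pH 7.4/NaCl/NP-40/MgCl2/PMSF buffer, spun at 4 °C. Active GTP-bound form pulled down on glutathione-sepharose with GST-Rhotekin (RhoA) or GST-PAK (Cdc42, Rac1) for 1 h at 4 °C. Total and pulled-down protein read by immunoblot with ECL; n = 3.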

Fibroblast [7] = experiment: Effect on actin cytoskeleton in human diabetic primary fibroblasts assessed as formation of thin elongated cellular body at 10 nM after 2 hrs by rhodamine phalloidin-staining based fluorescence microscopic analysis; format: functional; method in brief: as §1
Keratinocyte = experiment: Effect on actin cytoskeleton in human diabetic primary keratinocytes assessed as formation of cellular protrusions at 10 nM after 2 hrs by rhodamine phalloidin-staining based fluorescence microscopic analysis; format: functional; method in brief: as §1
[8] = biological target: Cell division control protein 42 homolog (Homo sapiens) (UniProt P60953); experiment: Activation of Cdc42 in human diabetic primary keratinocytes at 10 nM after 20 mins by immunoblot method; method in brief: as §2

Measured: Activity

Sequence of Transforming protein RhoA (Homo sapiens) (P61586 whole entry): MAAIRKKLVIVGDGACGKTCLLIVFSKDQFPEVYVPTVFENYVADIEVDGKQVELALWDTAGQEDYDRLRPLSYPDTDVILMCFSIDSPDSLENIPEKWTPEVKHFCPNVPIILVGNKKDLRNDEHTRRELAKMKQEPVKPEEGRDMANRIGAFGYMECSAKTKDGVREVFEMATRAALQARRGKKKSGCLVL
Sequence of Cell division control protein 42 homolog (Homo sapiens) (P60953 whole entry, looked up): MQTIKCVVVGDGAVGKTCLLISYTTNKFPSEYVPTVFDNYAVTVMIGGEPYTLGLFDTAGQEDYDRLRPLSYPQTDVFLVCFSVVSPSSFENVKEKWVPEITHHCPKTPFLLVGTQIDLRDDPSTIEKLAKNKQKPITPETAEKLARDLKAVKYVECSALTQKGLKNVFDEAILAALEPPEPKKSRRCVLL

C=C(C)[C@@H]1CC[C@]2(C(=O)O)CC[C@]3(C)[C@H](CC[C@@H]4[C@@]5(C)CC[C@H](O)C(C)(C)[C@@H]5CC[C@]43C)[C@@H]12
active: Fibroblast [1] | Fibroblast [2]

C=C(C)[C@@H]1CC[C@]2(C)CC[C@]3(C)[C@H](CC[C@@H]4[C@@]5(C)CC[C@H](O)C(C)(C)[C@@H]5CC[C@]43C)[C@@H]12
not listed: Fibroblast [1] | Fibroblast [2]
active: all other assays above
